Measurements reported in ChEMBL document CHEMBL3856250, “Discovery of 6-Fluoro-5-(R)-(3-(S)-(8-fluoro-1-methyl-2,4-dioxo-1,2-dihydroquinazolin-3(4H)-yl)-2-methylphenyl)-2-(S)-(2-hydroxypropan-2-yl)-2,3,4,9-tetrahydro-1H-carbazole-8-carboxamide (BMS-986142): A Reversible Inhibitor of Bruton's Tyrosine Kinase (BTK) Conformationally Constrained by Two …” (J Med Chem, 2016).

Key:
[1] = Protein binding in human serum; assay type: ADME; settings: read-out: PPB (converted)
[2] = AUC in mouse at 10 mg/kg; assay type: ADME, organism-based; settings: in vivo
[3] = Mutagenicity in Salmonella typhimurium by Ames test; assay type: toxicity; settings: salmonella enterica subsp. enterica serovar typhimurium
[4] = Bioavailability in mouse at 10 mg/kg; assay type: ADME, organism-based; settings: in vivo
[5] = molecular target: T1, Tyrosine-protein kinase BTK (Homo sapiens, UniProt Q06187); assay: Inhibition of BTK in human peripheral B cells assessed as suppression of BCR/anti-IgM/IgG-stimulated CD86 surface expression; assay type: cell-based
T1 sequence (Q06187 whole entry): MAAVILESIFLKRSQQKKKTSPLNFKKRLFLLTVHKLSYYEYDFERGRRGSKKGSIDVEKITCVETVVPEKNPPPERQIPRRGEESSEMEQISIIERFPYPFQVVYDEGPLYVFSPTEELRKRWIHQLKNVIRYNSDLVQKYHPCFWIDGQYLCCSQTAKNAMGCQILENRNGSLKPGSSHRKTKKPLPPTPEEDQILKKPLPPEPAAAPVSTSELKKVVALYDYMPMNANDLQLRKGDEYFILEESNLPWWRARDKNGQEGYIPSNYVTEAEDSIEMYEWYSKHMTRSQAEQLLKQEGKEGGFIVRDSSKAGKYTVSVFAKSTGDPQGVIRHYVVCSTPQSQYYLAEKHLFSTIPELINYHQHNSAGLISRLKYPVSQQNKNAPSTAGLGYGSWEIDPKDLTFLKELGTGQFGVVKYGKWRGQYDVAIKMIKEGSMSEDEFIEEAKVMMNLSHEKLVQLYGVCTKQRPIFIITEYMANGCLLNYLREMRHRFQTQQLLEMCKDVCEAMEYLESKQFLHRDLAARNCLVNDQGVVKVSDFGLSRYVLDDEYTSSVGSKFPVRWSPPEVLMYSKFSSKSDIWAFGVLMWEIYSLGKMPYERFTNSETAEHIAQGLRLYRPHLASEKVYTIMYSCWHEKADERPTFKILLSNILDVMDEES

[6] = molecular target: T1, Tyrosine-protein kinase BTK; assay: Inhibition of BTK in human PBM cells assessed as suppression of FCRgammaR/immune complex-stimulated TNFalpha production; assay type: cell-based
[7] = molecular target: T2, Tyrosine-protein kinase ITK/TSK (Homo sapiens, UniProt Q08881); assay: Inhibition of ITK in human peripheral T cells assessed as suppression of TCR/anti-CD3-stimulated protein catalyzed PLCgamma1 phosphorylation; assay type: cell-based, T-cell
T2 sequence (Q08881 whole entry): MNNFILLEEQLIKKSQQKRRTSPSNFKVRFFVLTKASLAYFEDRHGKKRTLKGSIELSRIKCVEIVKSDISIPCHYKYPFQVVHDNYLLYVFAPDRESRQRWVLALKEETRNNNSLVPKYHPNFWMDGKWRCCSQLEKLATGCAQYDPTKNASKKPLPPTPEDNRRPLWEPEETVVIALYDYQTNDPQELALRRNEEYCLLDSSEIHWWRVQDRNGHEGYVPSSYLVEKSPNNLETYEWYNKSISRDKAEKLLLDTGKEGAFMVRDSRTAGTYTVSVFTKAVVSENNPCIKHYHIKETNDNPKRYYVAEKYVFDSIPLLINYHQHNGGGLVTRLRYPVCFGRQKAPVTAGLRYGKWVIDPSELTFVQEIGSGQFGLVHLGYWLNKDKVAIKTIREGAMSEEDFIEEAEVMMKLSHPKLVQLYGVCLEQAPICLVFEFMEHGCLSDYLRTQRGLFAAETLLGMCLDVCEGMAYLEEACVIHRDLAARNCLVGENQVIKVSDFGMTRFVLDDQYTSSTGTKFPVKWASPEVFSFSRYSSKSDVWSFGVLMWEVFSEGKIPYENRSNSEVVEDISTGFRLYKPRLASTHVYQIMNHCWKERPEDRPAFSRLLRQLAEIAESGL

[8] = molecular target: Tyrosine-protein kinase BTK (Mus musculus, UniProt P35991); assay: Inhibition of BTK in mouse whole blood assessed as suppression of BCR/anti-IgM/IgG-stimulated CD69 surface expression after 18 hrs with agitation by FITC-staining based FACS analysis; assay type: tissue-based
Chain of Tyrosine-protein kinase BTK (Mus musculus, UniProt P35991) (P35991 whole entry): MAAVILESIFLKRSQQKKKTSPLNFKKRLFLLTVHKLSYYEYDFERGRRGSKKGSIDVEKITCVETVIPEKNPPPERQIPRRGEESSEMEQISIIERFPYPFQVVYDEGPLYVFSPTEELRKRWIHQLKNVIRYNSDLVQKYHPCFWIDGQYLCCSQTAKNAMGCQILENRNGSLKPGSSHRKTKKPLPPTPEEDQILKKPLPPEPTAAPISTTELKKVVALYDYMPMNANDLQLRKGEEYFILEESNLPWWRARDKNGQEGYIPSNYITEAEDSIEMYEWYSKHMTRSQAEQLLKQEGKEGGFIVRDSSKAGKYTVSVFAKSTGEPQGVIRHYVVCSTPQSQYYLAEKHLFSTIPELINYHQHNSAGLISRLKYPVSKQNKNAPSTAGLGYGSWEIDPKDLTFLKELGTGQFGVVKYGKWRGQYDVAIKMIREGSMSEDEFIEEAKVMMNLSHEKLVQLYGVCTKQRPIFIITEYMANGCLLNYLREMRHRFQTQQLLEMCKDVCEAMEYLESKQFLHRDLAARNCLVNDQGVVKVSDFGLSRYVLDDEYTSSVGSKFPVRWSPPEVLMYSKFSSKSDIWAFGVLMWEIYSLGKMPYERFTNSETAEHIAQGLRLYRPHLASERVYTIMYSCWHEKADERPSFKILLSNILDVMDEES
Outline: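 Mouse whole blood was incubated with compound and stimulated with F(ab′)2 goat anti-mouse IgG+IgM (100 μg/mL) in the same way as the human assay (18 h, 37 °C, agitation). B cells were gated by APC anti-CD19, and CD69 was quantified as FITC MFI by FACS.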

[9] = Protein binding in mouse plasma; assay type: ADME, cell-free; settings: read-out: PPB (converted)
Cytochrome P450 1A2 = molecular target: T3, Cytochrome P450 1A2 (Homo sapiens, UniProt P05177); assay: Inhibition of CYP1A2 (unknown origin); assay type: ADME
T3 sequence (P05177 whole entry): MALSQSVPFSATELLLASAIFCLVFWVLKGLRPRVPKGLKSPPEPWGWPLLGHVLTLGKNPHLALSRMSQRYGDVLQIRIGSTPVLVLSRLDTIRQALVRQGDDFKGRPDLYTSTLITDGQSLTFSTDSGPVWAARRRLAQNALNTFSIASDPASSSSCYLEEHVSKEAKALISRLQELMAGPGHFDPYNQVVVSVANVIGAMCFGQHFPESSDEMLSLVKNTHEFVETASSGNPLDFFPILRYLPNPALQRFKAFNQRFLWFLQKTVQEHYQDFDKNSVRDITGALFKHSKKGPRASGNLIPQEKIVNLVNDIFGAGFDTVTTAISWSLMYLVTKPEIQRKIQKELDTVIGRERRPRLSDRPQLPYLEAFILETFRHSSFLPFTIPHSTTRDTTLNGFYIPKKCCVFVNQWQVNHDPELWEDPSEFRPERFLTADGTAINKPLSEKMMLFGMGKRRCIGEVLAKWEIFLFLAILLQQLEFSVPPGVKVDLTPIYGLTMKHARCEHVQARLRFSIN

Cytochrome P450 2C8 = molecular target: T4, Cytochrome P450 2C8 (Homo sapiens, UniProt P10632); assay: Inhibition of CYP2C8 (unknown origin); assay type: ADME
T4 sequence (P10632 whole entry): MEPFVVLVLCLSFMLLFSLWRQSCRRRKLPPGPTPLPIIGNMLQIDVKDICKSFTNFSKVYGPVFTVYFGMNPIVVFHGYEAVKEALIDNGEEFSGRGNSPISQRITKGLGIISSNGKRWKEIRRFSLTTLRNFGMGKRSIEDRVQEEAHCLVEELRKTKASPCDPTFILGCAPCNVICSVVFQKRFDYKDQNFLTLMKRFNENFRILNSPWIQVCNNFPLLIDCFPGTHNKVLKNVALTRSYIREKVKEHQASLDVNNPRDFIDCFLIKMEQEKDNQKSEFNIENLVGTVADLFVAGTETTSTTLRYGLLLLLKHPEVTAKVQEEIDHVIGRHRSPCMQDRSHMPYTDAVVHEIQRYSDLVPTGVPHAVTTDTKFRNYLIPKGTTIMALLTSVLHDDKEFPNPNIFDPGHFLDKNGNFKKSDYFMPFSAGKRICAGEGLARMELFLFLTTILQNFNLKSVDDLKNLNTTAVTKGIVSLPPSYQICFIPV

[10] = Permeability of the compound at pH 7.4 by PAMPA assay; assay type: ADME; settings: read-out: permeability
[11] = Aqueous solubility of the compound; assay type: physicochemical; settings: aqueous medium
[12] = Distribution coefficient, log D of the compound at pH 7.0 by HPLC method; assay type: physicochemical; settings: octanol/water
[13] = Tmax in mouse at 6 mg/kg, po; assay type: ADME, organism-based; settings: in vivo
[14] = AUC in mouse at 6 mg/kg, po; assay type: ADME, organism-based; settings: in vivo
[15] = Half life in mouse at 3 mg/kg, iv; assay type: ADME, organism-based; settings: in vivo
[16] = Volume of distribution at steady state in mouse at 3 mg/kg, iv; assay type: ADME, organism-based; settings: in vivo, read-out: Vdss
[17] = Oral bioavailability in mouse at 3 mg/kg; assay type: ADME, organism-based; settings: in vivo
[18] = Tmax in rat at 5 mg/kg, po; assay type: ADME, organism-based; settings: in vivo
[19] = AUC in rat at 5 mg/kg, po; assay type: ADME, organism-based; settings: in vivo
[20] = Half life in rat at 2 mg/kg, iv; assay type: ADME, organism-based; settings: in vivo
[21] = MRT in rat at 2 mg/kg, iv; assay type: ADME, organism-based; settings: in vivo
[22] = Volume of distribution at steady state in rat at 2 mg/kg, iv; assay type: ADME, organism-based; settings: in vivo, read-out: Vdss
[23] = Oral bioavailability in rat at 5 mg/kg; assay type: ADME, organism-based; settings: in vivo
[24] = AUC in cynomolgus monkey at 4 mg/kg, po; assay type: ADME, organism-based, Macaca fascicularis; settings: in vivo
[25] = Half life in cynomolgus monkey at 2 mg/kg, iv; assay type: ADME, organism-based, Macaca fascicularis; settings: in vivo
[26] = MRT in cynomolgus monkey at 2 mg/kg, iv; assay type: ADME, organism-based, Macaca fascicularis; settings: in vivo
[27] = Cmax in dog at 2 mg/kg, po; assay type: ADME, organism-based, Canis lupus familiaris; parameters: dose 2 mg/kg, route oral; settings: in vivo
[28] = Tmax in dog at 2 mg/kg, po; assay type: ADME, organism-based, Canis lupus familiaris; settings: in vivo
[29] = AUC in dog at 2 mg/kg, po; assay type: ADME, organism-based, Canis lupus familiaris; settings: in vivo

Which results are given for Cc1c(-c2c(F)cc(C(N)=O)c3[nH]c4c(c23)CC[C@H](C(C)(C)O)C4)cccc1-n1c(=O)c2cccc(F)c2n(C)c1=O (atropisomer R) [BMS-986142]?
fraction unbound [1]: 0.009; AUC [2]: 39 µM·h; Activity [3]: Non-Toxic; bioavailability [4]: < 4%; IC50 [5]: 4 nM; IC50 [6]: 3 nM; IC50 [7]: 410 nM; IC50 [8]: 140 nM; fraction unbound [9]: 0.015; IC50 (Cytochrome P450 1A2): > 40000 nM; IC50 (Cytochrome P450 2C8): 2600 nM; Papp [10]: 72.5 ×10⁻⁶ cm/s; solubility [11]: < 4 µg/mL; logD [12]: 4.06; Tmax [13]: 1 h; AUC [14]: 39 µM·h; half-life [15]: 3.4 h; Vd [16]: 1.2 L/kg; bioavailability [17]: 93%; Tmax [18]: 3 h; AUC [19]: 23 µM·h; half-life [20]: 3.6 h; MRT [21]: 5.1 h; Vd [22]: 1.3 L/kg; bioavailability [23]: 67%; AUC [24]: 5 µM·h; half-life [25]: 5.1 h; MRT [26]: 4.7 h; Cmax [27]: 1200 nM; Tmax [28]: 3 h; AUC [29]: 16 µM·h
